Arrestin-AP2 inh = inhibitors of human beta-arrestin and AP2 interaction; AID 504490; inhibition, % at 10 µM; 340,000 tested, 0.31% active; FITC-arrestin peptide / GST-AP2 beads, flow cytometry; AP2 beta2 appendage carries R879A mutation;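 active = inhibition above a set limit, near 3 SD of compounds lacking own fluorescence, cut at about 54% in these data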;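 also: plate controls were DMSO wells for no effect and 5 µM unlabelled arrestin peptide for full effect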
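system = GST-tagged AP2 beta2-adaptin appendage (R879A) on 4 µm glutathione beads | reagent = FITC-labelled arrestin peptide probe, 50 nM final | schedule = compound with beads 12 min RT, then probe 1 h RT | signal = HyperCyt-sampled flow cytometry, FL1 channel, ex 488/em 535 nm | read-out = percent response from loss of bead-bound FITC fluorescence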
MEKK2 mut-MEK5 = signal of MEK5 binding to mutant human MEKK2 PB1 domain. bead flow cytometry, Alexa488-MEK5 binding to MEKK2 mutant. percent response, % at 10 µM. 290,000 tested, 0.35% active. AID 1530; in the data active = percent response above about 24%, passing the limit was not always enough
MEKK3 PB1 HTS = modulators (inhibitors or enhancers) of MEK5 binding to human MEKK3 PB1 domain; binding response (% of control), % at 10 µM; bead-based flow cytometry, Alexa488-MEK5 binding to MEKK3; actives lie on both sides; 0 = blocked by unlabeled MEK5, 100 = vehicle; Q99759; 290,000 tested, 1.4% active;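 active = binding response more than 3 SD above or below the average of its plate-row segment, actives on both sides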;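 also: Alexa488 bead fluorescence after subtracting the streptavidin-only scavenger bead signal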
MEKK2wt PB1 HTS = raises or lowers MEK5 binding to wildtype human MEKK2 PB1 domain; bead flow cytometry, Alexa488-MEK5 binding to MEKK2 WT; actives lie on both sides; binding response (% of control), % at 10 µM; 290,000 tested, 1.1% active; AID 1531; Q9Y2U5; in the data active = binding response below about 67% or above about 130%
MEKK2wt confirm = raises or lowers MEK5 binding to wildtype human MEKK2, retest | shares compounds with MEKK3 PB1 HTS | bead flow cytometry, Alexa488-MEK5 binding to MEKK2 WT; actives lie on both sides | binding response (% of control), % at 10 µM | 5,900 tested, 2.4% active | AID 1892; in the data active = binding response below about 16% or above about 210%; inactive = in between
MEKK2mut confirm = signal of MEK5 binding to mutant human MEKK2, retest; shares compounds with MEKK3 PB1 HTS; bead flow cytometry, Alexa488-MEK5 binding to MEKK2 mutant; percent response, % at 10 µM; 5,900 tested, 2% active; in the data active = percent response mostly above about 71%, no sharp cut-off; inactive = mostly below about 38%;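 also: higher means compound restores mutant binding toward wildtype level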
MEKK3 confirm = MEKK3-MEK5 PB1 inhibition, single concentration confirmation. binding response (% of control), % at 10 µM. 5,900 tested, 1.8% active. AID 1894. shares compounds with MEKK3 PB1 HTS. bead flow cytometry, Alexa488-MEK5 binding to MEKK3; hits give low values;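 active = binding response below 72% of control, or above a set upper limit, though filed actives all read lower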;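 also: 100% = DMSO only wells and 0% = binding blocked by excess unlabeled MEK5; lower values mean stronger disruption of MEK5 binding to MEKK3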
* marks the source's active call; other numbers are inactive results; · = no result given; ! = not confirmed by another sample; [ ] = dose if it differs, or a comment. Rows were chosen to be rich in hits. Some 2.3% of all compounds tested hit in one or more screens of this group.

SMILES	Arrestin-AP2 inh	MEKK2 mut-MEK5	MEKK3 PB1 HTS	MEKK2wt PB1 HTS	MEKK2wt confirm	MEKK2mut confirm	MEKK3 confirm
CN(C(=O)c1cccc(NC(=O)Cc2ccc(NC(=O)C3CCCN(S(=O)(=O)c4cccc([N+](=O)[O-])c4)C3)cc2)c1)C1CCCCC1 (stereo not given)	3	·	·	·	·	·	·
CC1=C(C(=O)Nc2ccccc2)C(c2ccc(C)o2)n2c(s/c(=C/c3ccccc3)c2=O)=N1 (stereo not given)	-5	-11	82*[inhibitor]	86	96	-4	99
C/C(=N\NC(=O)c1cccnc1)c1ccc(OC2OCCOC2Oc2ccc(/C(C)=N/NC(=O)c3cccnc3)cc2)cc1 (stereo not given)	47	-6	103	94	·	·	·
CCC1(CC)C(=O)C2=C3C1[C@H](C(=O)OC)CC(C(=O)OC)C[C@H]3n1c(=O)n(-c3ccccc3)c(=O)n1[C@H]2C (stereo not given in full)	·	-4	80*[inhibitor]	86	96	1	97
O=C(N/N=C/c1cc2ccccc2nc1Cl)[C@H]1C[C@@H]1c1ccccc1	1	1	168*	108	100	-4	103
N=c1n(CC(=O)c2ccc([N+](=O)[O-])cc2)c2ccccc2n1Cc1ccc(Cl)cc1	6	50	108	138*	154	58	108
COc1ccccc1NC(=O)CSc1nc(N)c(C#N)cc1C#N	3	0	130*	109	104	14	105
NC(N)=Nc1nc2ccc(Cl)cc2c(=O)[nH]1	39	-3	105	100	·	·	·
CCCCCCOc1ccc(NC(=O)CC2C(=O)N(CC)C(=S)N2Cc2ccco2)cc1 (stereo not given)	-30	3	110	141*	111	3	107
O=C(NCCN1CCN(c2cccc(Cl)c2)CC1)Nc1ccccc1	4	3	108	110	·	·	·
CCCCn1cc(C(C)(C)C)c(C#N)c1NC(C)=O	2	-13	46*[inhibitor]	52*[inhibitor]	101	1	100
Cc1c(Cl)ccc2c(C(=O)NCCN3CCCCC3)cc(-c3ccccn3)nc12	30	23	103	166*	121	6	95
CCOc1ccc(/C(O)=C2\C(=O)C(=O)N(c3cc(C)on3)C2c2ccccc2OC)cc1 (stereo not given)	6	-31	2.0*[inhibitor]	2.0*[inhibitor]	110	8	107
O=S(=O)(c1ccc(Cl)cc1)N1CCCc2ccccc21	42	2	100	103	·	·	·
CCCC1(c2ccccc2)NC(=O)N(CC(=O)Nc2cc(C)on2)C1=O (stereo not given)	6	-3	65*[inhibitor]	80	91	-5	97
COc1nc(OC)nc(N2CCCCCC2)n1	13	5	98	100	·	·	·
Oc1ccccc1-c1cc(-c2ccco2)[nH]n1	-5	-1	103	96	·	·	·
NC(N)=N/N=C/c1ccc(OS(=O)(=O)c2ccccc2)cc1	21	21	73	146*	129	12	105
COc1ccccc1CNC(=O)CSc1ccc(C)cc1	13	2	145*	112	103	2	102
CNC(=O)COC(=O)/C=C/c1cn(-c2ccccc2)nc1-c1ccc2c(c1)OCCO2	12	-3	107	105	·	·	·
N#CC1(NC(=O)CSc2nc3ccccc3o2)CCCCC1	7	·	·	·	·	·	·
Cc1[nH]n(-c2ccc([N+](=O)[O-])cc2)c(=O)c1C=NCCN1CCN(C(=O)c2cccc(F)c2)CC1	22	8	127*	126	110	13	105
COC(=O)c1c(NC(=O)c2nc3ccccc3s2)sc2c1CC(C)(C)NC2(C)C	13	69*	108	210*	186	42	110
CCOc1cc(N2CCOCC2)c(OCC)cc1NC(=O)c1ccc(OCc2c(C)noc2C)c(OC)c1	-5	1	131*	105	104	6	102
O=C(O)c1cc(N/N=C/C=C/c2ccccc2[N+](=O)[O-])ccc1Cl	40	-4	97	94	·	·	·
COc1ccc(Cc2nnc(Nc3ccc(Cl)cc3)[nH]c2=O)cc1	4	-1	102	95	·	·	·
CN(C)S(=O)(=O)c1ccc(NC(=O)CCCNC(=O)c2ccc(Cl)cc2)cc1	24	1	102	103	·	·	·
CC1(C2CC2)NC(=O)N(CC(=O)Nc2ccc(C(F)(F)F)cc2)C1=O (stereo not given)	-10	·	·	·	·	·	·
Cc1cc(C)c2c(n1)nn1c(NCCCN(C)C)cc(C)nc21	-1	-6	95	97	·	·	·

Source: PubChem (NMMLSC)
